PGC1a acetyl inh = PGC1a acetylation modulation, inhibitor mode; inhibition, % at 15.6 µM; AID 651687; U2OS PGC1a acetylation, AlphaScreen anti-acetyl-lysine; with virally co-expressed GCN5 acetyltransferase; 350,000 compounds, 0.17% hits;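 active = every replicate shows inhibition of at least 40%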;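 note: 0% = neutral control wells and 100% = positive control wells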
FGF22 binding = binders of recombinant human FGF22 by thermal shift | Q9HCT0 | SYPRO orange fluorescence; percent of sucrose octasulfate shift, DMSO zero | activity (Tm shift, normalised), % at 9.99 µM | 340,000 compounds, 1.5% hits | AID 651658;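 active = mean Tm shift, scaled 0 neutral to 100 positive control, at about 1.3% or above, every replicate too, limit read from the data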
HIV Env fusion = HIV envelope-mediated fusion inhibition. inhibition, % at 12.3 µM. HeLa-JRFL Env/CEM21 cell fusion, luciferase. AID 651610. 360,000 compounds, 1.1% hits;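 active = mean replicate inhibition score of at least 50 and every replicate individually at or above 50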;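 note: 0% = plate neutral controls and 100% = maraviroc near 300 nM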
Cneo AK release = causes C. neoformans cell lysis. adenylate kinase release luminescence, 4 h; normalised: neutral wells 0, clomiphene wells 100. lysis activity, % at 15 µM. 360,000 compounds, 0.2% hits. AID 651654;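 active = mean lysis activity across replicates of at least 80%, whatever share of replicates individually reach that level; inactive = mean lysis activity below 80%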
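Assay system: C. neoformans cells. Amount: yeast cell density of 5 × 10^6 cells/mL. Technique: AK luminescence. Buffer or medium: YPD. Times: static 4 h at 37 °C with compound, 1 h detection. Dosing: single-point compound dose. Read-out: lysis from increased AK signal.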
ERAP1 HTS inh = inhibitors of human ERAP1 aminopeptidase. 340,000 compounds, 0.15% hits. inhibition, % at 10.7 µM. recombinant ERAP1, Leu-AMC fluorescence, 60 min. AID 652197;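 active = mean replicate inhibition of at least 30%, or all replicates individually reaching that 30% level; inactive = mean below 30% and not every replicate reaching it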;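 note: 0% = neutral control wells and 100% = L-leucinethiol positive control wells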
Ecoli rRNA inh = selective bacterial rRNA inhibition in E. coli. E. coli WT GFP vs humanized-ribosome RFP mutants, fluorescence, 24 h; stronger effect = lower value; DMSO median 0, no signal -100. GFP signal change (wild-type ribosome), % (no concentration beside the values). 350,000 compounds, 1.6% hits;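 active = significant combined selectivity score with lowered wild-type GFP, culture density cut under 30%, mutant RFP and density less affected; inactive = any of these conditions unmet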
* marks the source's active call; other numbers are inactive results; · = not tested or not shown; [ ] = remark or other dose. Compounds with a hit are over-represented: about 3.5% of the library has one in this group of screens.

SMILES	PGC1a acetyl inh	FGF22 binding	HIV Env fusion	Cneo AK release	ERAP1 HTS inh	Ecoli rRNA inh
COc1ccc(O)c(C(=O)c2cnn(-c3ccccc3)c2)c1	9	0	-6	0	2	-27*
O=C(NCc1ccccc1)c1nc(-c2cccs2)no1	·	44*	-9	·	7	-7
CCOC(=O)C1=CCN(S(=O)(=O)c2ccc(Cl)cc2)C1c1cccc(Br)c1 (stereo unspecified)	·	0	·	·	0	-8
COc1ccc(/C=C2\Oc3cc(OCC(N)=O)ccc3C2=O)cc1OC	-2	0	25	-4	2	-29*
CCC(CC)C(=O)N(CCc1ccc(OC)cc1)Cc1nc2ccccc2c(=O)[nH]1	-11	0	·	3	1	-51*
CCOc1ccc(S(=O)(=O)N2CCOCC2)cc1NC(=O)CN1C(=O)NC(C)(C2CC2)C1=O (stereo unspecified)	-1	0	6	-1	24	3
O=C(COc1ccc(Br)cc1Cl)Nn1cnnc1	4	1	6	·	-6	5
CCN(CC)S(=O)(=O)c1cccc(S(=O)(=O)N2CCCCC2)c1	-5	·	·	-1	0	-12
CC[C@H](C)[C@H](NC(N)=O)C(=O)Nc1ccc(NC(C)=O)cc1	5	0	9	-1	4	29
CCOc1ccc(C2=Nc3ccc(Br)cc3C(c3ccc(N4CCOCC4)cc3)=NN2)cc1	·	·	-17	·	·	·
O=C(NCCc1ccc(F)cc1)Nc1ccccc1	-4	0	-55	0	1	3
S=C(NN=C(c1ccccc1)c1ccccn1)N(Cc1ccccn1)Cc1ccccn1	·	-1	76*	·	1	-14
O=C(O)c1ccc(NS(=O)(=O)c2ccc(Cl)c(C(=O)Nc3ccccc3)c2)cc1	-3	0	1	-2	2	0
Cc1cccc(NC(=S)NC2CCCC2)c1	·	·	-7	·	·	·
O=C(NCc1cccs1)c1cccc(Nc2nc3ccc(Br)cc3[nH]2)c1	4	1	-14	1	1	-54
COc1ccc(S(=O)(=O)N(C)C[C@@H]2Oc3c(NS(=O)(=O)c4cccs4)cccc3C(=O)N([C@H](C)CO)C[C@@H]2C)cc1	-5	0	·	·	3	0
CN1/C(=C\C(=O)c2ccco2)C(C)(C)c2ccccc21	-31	0	·	-1	0	-38
N#Cc1c(SCC(=O)N2CCOCC2)nsc1SCC(=O)N1CCOCC1	-11	·	-14	0	·	·
C[C@@H]1CN([C@H](C)CO)C(=O)c2cccc(NC(=O)c3ccncc3)c2O[C@H]1CN(C)CC1CCCCC1	·	-1	93*[16.7 µM]	-7	0	-10
CCCCCCCCN1C(=O)[C@H](CC(=O)NCCCCc2ccccc2)C[C@@]2(C(=O)OCC)CCCC=C12	·	0	69*	·	-2	11
CCOc1ccc(NC(=O)CN(C)C(=O)Cn2cnc3c2c(=O)n(C)c(=O)n3C)cc1OCC	·	0	-19	-1	30*	6
COCCNC(=O)CCn1nc(-c2ccc(C)cc2)c2ccccc2c1=O	-1	0	7	0	-2	15
O=C(/C=C/Nc1ccc(Oc2ccccc2)cc1)c1ccco1	8	0	-153	·	6	-25*
CC(=O)c1cccc(Nc2nc(-c3cccc([N+](=O)[O-])c3)cs2)c1	9	·	72*	-2	·	·
CC1(C)OC(=O)N(NCc2ccccc2)C1(C)O (stereo unspecified)	-10	0	-9	3	-3	10
CCn1ncc(Br)c1C(=O)Nc1ccccc1OC	·	44*	29	·	-2	-16
COc1ccc(CCNC(=O)N2c3ccccc3Sc3ccccc32)cc1	0	·	75*	4	·	·
CN1CCN(C(=O)c2cc(Oc3c(F)c(F)c(F)c(F)c3F)cc(C(=O)N3CCN(C)CC3)c2)CC1	3	44*	-8	0	-5	10

Assay outcomes from PubChem.
